In brackets after ≈: the same amount, converted by molar mass. Activity calls are given as the source filed them. The calls are words filed in the database; no cut-off is given here.
Experiments:
[1] = tested on: Staphylococcus aureus; assay: Potentiation of cefazolin induced antibacterial activity against methicillin resistant Staphylococcus aureus ATCC BAA-44 assessed as minimum resensitizing concentration after 18 hrs by broth microdilution method; assay type: functional; settings: ATCC BAA-44, 18 h, read-out: MEC
Summary of the method: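 Compound titrated in the presence of cefazolin at its CLSI breakpoint (8 μg/mL); MRC is the compound concentration at which no overnight growth occurs, in μg/mL; confirmed in triplicate.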

[2] = tested on: Staphylococcus aureus; assay: Ratio of MIC for antibacterial activity against methicillin resistant Staphylococcus aureus ATCC BAA-44 to MEC for potentiation of cefazolin induced antibacterial activity against methicillin resistant Staphylococcus aureus ATCC BAA-44; assay type: functional
Summary of the method: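 Compound MIC alone (CLSI broth microdilution) divided by its MRC with cefazolin at the 8 μg/mL breakpoint, both against MRSA BAA-44; each confirmed in triplicate.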

[3] = tested on: HeLa; assay: Cytotoxicity against human HeLa cells assessed as cell growth inhibition measured after 24 hrs by Celltiter Glo luminescent assay; assay type: cell-based; settings: hela, 24 h
[4] = tested on: Staphylococcus aureus; assay: Antibacterial activity against methicillin resistant Staphylococcus aureus ATCC BAA-44 after 18 hrs by broth microdilution method; assay type: functional; settings: ATCC BAA-44, 18 h
Summary of the method: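 Compound alone, MIC by standard CLSI broth microdilution; lowest concentration with no growth, reported in μg/mL; confirmed in triplicate.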

[5] = tested on: Staphylococcus aureus; assay: Antibacterial activity against methicillin resistant Staphylococcus aureus ATCC BAA-44 at 128 to 256 ug/ml after 18 hrs by broth microdilution method; assay type: functional, organism-based

Compound | minimal effective concentration [1] [µg/mL] | Ratio [2] | GI50 [3] [µg/mL] | MIC [4] [µg/mL] | Activity [5]
Clc1ccc2[nH]c3c(c2c1)CCN(c1nc2ccccc2s1)C3 | > 64 | 0 |  |  | 
FC(F)(F)c1ccc2nc(N3CCc4c([nH]c5ccc(Cl)cc45)C3)oc2c1 | > 64 | 0 |  |  | 
Cl.NCCSCC1CN(c2nc3ccc(Cl)cc3s2)Cc2[nH]c3ccc(Cl)cc3c21 (racemic) | 1 |  | 3.8 |  | 
Cn1c(N2CCc3c([nH]c4ccc(Cl)cc34)C2)nc2ccccc21 | > 64 |  |  |  | 
FC(F)(F)c1cccc2sc(N3CCc4c([nH]c5ccc(Cl)cc45)C3)nc12 | 1 | 32 | 8 (≈ 19.6 µM) | > 32 | 
Clc1ccc2[nH]c3c(c2c1)CCN(c1nc2c(Cl)c(Cl)c(Cl)cc2s1)C3 | 1 |  | 11.7 (≈ 26.4 µM) | 2 (≈ 4.51 µM) | 
Clc1ccc2nc(N3CCc4c([nH]c5cccc(Cl)c45)C3)sc2c1 | 16 |  |  | > 16 | 
Clc1ccc2sc(N3CCc4c([nH]c5ccc(Cl)cc45)C3)nc2c1 | > 64 | 0 |  |  | 
Cl.NCC(=O)Nc1cc(Cl)c2nc(N3CCc4c([nH]c5ccc(Cl)cc45)C3)sc2c1 | 2 |  | 14.8 |  | 
NCC1CN(c2nc3ccc(Cl)cc3s2)Cc2[nH]c3ccc(Cl)cc3c21 (racemic) | 1 |  | 1.5 (≈ 3.72 µM) |  | 
Clc1ccc2nc(N3CCc4c([nH]c5ccc(Cl)cc45)C3)oc2c1 | > 64 | 0 |  |  | 
Cc1ccc2nc(N3CCc4c([nH]c5ccc(Cl)cc45)C3)sc2c1 | > 64 | 0 |  |  | 
CO/N=C(\C(=O)N[C@@H]1C(=O)N2C(C(=O)O)=C(COC(N)=O)CS[C@H]12)c1ccco1 |  |  |  |  | Active
Oc1cc(Cl)c2nc(N3CCc4c([nH]c5ccc(Cl)cc45)C3)sc2c1 | 8 |  | 5.5 (≈ 14.1 µM) | > 32 | 
Cc1nnc(SCC2=C(C(=O)O)N3C(=O)[C@@H](NC(=O)Cn4cnnn4)[C@H]3SC2)s1 |  |  |  |  | Active
Clc1cc(Cl)c2nc(N3CCc4c([nH]c5ccc(Cl)cc45)C3)sc2c1 | 1 |  | 16.1 (≈ 39.4 µM) | 2 (≈ 4.89 µM) | 
Cn1c(N2CCc3c([nH]c4ccc(Cl)cc34)C2)nc2ccc(C(F)(F)F)cc21 | > 64 |  |  |  | 
Cn1c(N2CCc3c([nH]c4ccc(Cl)cc34)C2)nc2ccc(Cl)cc21 | > 64 |  |  |  | 
N=CNCC1CN(c2nc3ccc(Cl)cc3s2)Cc2[nH]c3ccc(Cl)cc3c21 (racemic) | 2 |  | 3.8 (≈ 8.83 µM) | 4 (≈ 9.29 µM) | 
NCCNCC1CN(c2nc3ccc(Cl)cc3s2)Cc2[nH]c3ccc(Cl)cc3c21 (racemic) | 2 |  | 2.4 (≈ 5.38 µM) |  | 
COCOCC1CN(c2nc3ccc(Cl)cc3s2)Cc2[nH]c3ccc(Cl)cc3c21 (racemic) | 2 |  | 7 (≈ 15.6 µM) |  | 
S=C(Nc1ccc(Cl)cc1)N1CCc2c([nH]c3ccc(Cl)cc23)C1 | 2 | 2 |  | 4 (≈ 10.6 µM) | 
CN(C)C(=O)C1CN(c2nc3ccc(Cl)cc3s2)Cc2[nH]c3ccc(Cl)cc3c21 (racemic) | > 32 | 0 |  |  | 
Clc1ccc2nc(N3CCc4c([nH]c5ccc(Br)cc45)C3)sc2c1 | 1 |  |  | 4 (≈ 9.55 µM) | 
Clc1ccc2c3c([nH]c2c1)CN(c1nc2ccc(Cl)cc2s1)CC3 | > 64 |  |  |  | 
Clc1ccc2[nH]c3c(c2c1)CCN(c1nc2ncccc2s1)C3 | > 64 |  |  |  | 
Clc1ccc2[nH]c3c(c2c1)CCN(c1nc2ccccc2o1)C3 | > 64 | 0 |  |  | 
Cl.NCCNc1cc(C(F)(F)F)c2nc(N3CCc4c([nH]c5ccc(Cl)cc45)C3)sc2c1 | 1 |  | 7.4 |  | 

Compound | minimal effective concentration [1] [µg/mL] | Ratio [2] | GI50 [3] [µg/mL] | MIC [4] [µg/mL] | Activity [5]
Nc1ccc2nc(N3CCc4c([nH]c5ccc(Cl)cc45)C3)sc2c1 | > 64 |  |  |  | 
Fc1ccc2[nH]c3c(c2c1)CCN(c1nc2ccc(Cl)cc2s1)C3 | > 64 |  |  |  | 
CNc1cc(C(F)(F)F)c2nc(N3CCc4c([nH]c5ccc(Cl)cc45)C3)sc2c1 | 2 |  | 15.4 (≈ 35.2 µM) | > 32 | 
FC(F)(F)Oc1ccc(NC(=S)N2CCc3c([nH]c4ccc(Cl)cc34)C2)cc1 | 1 | 2 |  |  | 
FC(F)(F)c1cnc2nc(N3CCc4c([nH]c5ccc(Cl)cc45)C3)sc2c1 | > 64 |  |  |  | 
CCOC(=O)C1c2[nH]c3ccc(Cl)cc3c2CCN1c1nc2ccc(Cl)cc2s1 (stereo unspecified) | > 64 |  |  |  | 
FC(F)(F)c1cc(Br)cc2sc(N3CCc4c([nH]c5ccc(Cl)cc45)C3)nc12 | 0.5 |  | 5.9 (≈ 12.1 µM) | 4 (≈ 8.22 µM) | 
CN(C)CC1CN(c2nc3ccc(Cl)cc3s2)Cc2[nH]c3ccc(Cl)cc3c21 (racemic) | 1 |  | 5.2 (≈ 12.1 µM) | 2 (≈ 4.64 µM) | 
NCCOc1cc(Cl)c2nc(N3CCc4c([nH]c5ccc(Cl)cc45)C3)sc2c1 | 4 |  |  | 8 (≈ 18.5 µM) | 
OCC1CN(c2nc3ccc(Cl)cc3s2)Cc2[nH]c3ccc(Cl)cc3c21 (racemic) | 2 |  | 10.8 (≈ 26.7 µM) |  | 
COc1ccc2[nH]c3c(c2c1)CCN(c1nc2ccc(Cl)cc2s1)C3 | > 64 |  |  |  | 
Clc1ccc2nc(N3CCc4c([nH]c5ccc(Cl)cc45)C3)sc2c1 | 2 | 32 | 13.2 (≈ 35.3 µM) | > 64 | 
Clc1ccc2[nH]c3c(c2c1)CCN(c1nc2c(Cl)cc(Br)cc2s1)C3 | 8 |  | 22 (≈ 48.5 µM) | > 32 | 
Clc1ccc2nc(N3CCc4c([nH]c5c(Cl)cccc45)C3)sc2c1 | 16 |  |  | > 16 | 
COc1cc(Cl)c2nc(N3CCc4c([nH]c5ccc(Cl)cc45)C3)sc2c1 | > 32 |  |  |  | 
FC(F)(F)c1ccc2nc(N3CCc4c([nH]c5ccc(Cl)cc45)C3)sc2c1 | 0.5 |  | 4.6 (≈ 11.3 µM) | > 64 | 
FC(F)(F)c1ccc(NC(=S)N2CCc3c([nH]c4ccc(Cl)cc34)C2)cc1 | 1 | 2 |  | 2 (≈ 4.88 µM) | 
Clc1ccc2[nH]c3c(c2c1)CCN(c1nc2cccc(Cl)c2s1)C3 | 1 |  | 6.7 (≈ 17.9 µM) | 4 (≈ 10.7 µM) | 
COC(=O)C1CN(c2nc3ccc(Cl)cc3s2)Cc2[nH]c3ccc(Cl)cc3c21 (racemic) | 1 | 32 | 6.6 (≈ 15.3 µM) | > 32 | 
CCn1c2c(c3cc(Cl)ccc31)CCN(c1nc3ccc(Cl)cc3s1)C2 | > 64 |  |  |  | 
O=C(O)C1CN(c2nc3ccc(Cl)cc3s2)Cc2[nH]c3ccc(Cl)cc3c21 (racemic) | 16 | 0 | 65 (≈ 155 µM) | 32 (≈ 76.5 µM) | 
CCOC(=O)c1ccc2nc(N3CCc4c([nH]c5ccc(Cl)cc45)C3)sc2c1 | > 64 |  |  |  | 
Clc1ccc2[nH]c3c(c2c1)CCN(c1nc2c(Cl)cccc2s1)C3 | 2 | 32 | 27.7 (≈ 74 µM) | > 64 | 
Cl.Nc1cc(C(F)(F)F)c2nc(N3CCc4c([nH]c5ccc(Cl)cc45)C3)sc2c1 | 2 |  | 32 | 16 | 
Clc1ccc2[nH]c3c(c2c1)CCN(c1nc2ccc(Br)cc2s1)C3 | 2 |  | 5.1 (≈ 12.2 µM) | > 64 | 
FC(F)(F)Oc1ccc2nc(N3CCc4c([nH]c5ccc(Cl)cc45)C3)sc2c1 | 1 | 0 | 7.3 (≈ 17.2 µM) |  | 
C[N+](C)(C)CC1CN(c2nc3ccc(Cl)cc3s2)Cc2[nH]c3ccc(Cl)cc3c21.[I-] (racemic) | 4 |  | 18 | 8 | 

— ChEMBL document CHEMBL4406847, “Tryptoline-based benzothiazoles re-sensitize MRSA to β-lactam antibiotics” (Bioorg Med Chem, 2019)
